Compound activity deposited in PubChem BioAssay by several laboratories.
An excerpt weighted towards active compounds, which were near 6.8% of everything screened.
PHOSPHO1 inh: PHOSPHO1 (human) inhibition; inhibition, % at 13.3 µM; AID 1565; Q8TCT1; actives 1.1% (n = 290,000); recombinant PHOSPHO1, absorbance phosphatase assay; in the data active means inhibition above about 60%
Target sequence (Q8TCT1 whole entry, looked up): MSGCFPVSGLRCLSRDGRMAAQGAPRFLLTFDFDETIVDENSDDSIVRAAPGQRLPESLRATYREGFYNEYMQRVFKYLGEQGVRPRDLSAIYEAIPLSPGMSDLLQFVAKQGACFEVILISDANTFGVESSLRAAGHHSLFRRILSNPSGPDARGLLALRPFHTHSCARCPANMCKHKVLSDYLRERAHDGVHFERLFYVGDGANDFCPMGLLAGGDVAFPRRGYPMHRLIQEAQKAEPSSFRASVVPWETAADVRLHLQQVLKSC
core dimer inh: HCV core protein dimerization inhibition. TR-FRET GST/Flag-core106 dimerization, 1536-well. inhibition, % at 5 µM. actives 0.33% (n = 300,000);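 active means inhibition above the mean of all tested compounds plus 3 SD, set per screening campaign, cut at about 45% in these data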
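Test system: GST/Flag-tagged HCV core106 proteins; Medium: KF-containing HEPES buffer, pH 7.45, DTT, CHAPS, BSA; Times: compound-protein-antibody incubation 4 h at 22.5 °C; Detection: TR-FRET 671 and 617 nm emission; Benchmarks: wells lacking GST-core106 and wells with excess unlabelled core106.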
AI-2 QS mod: Vibrio harveyi AI-2 quorum sensing modulation; Vibrio harveyi JMH597 AI-2 luminescence/OD600 ratio, 9 h; active compounds read low; strain lacks LuxN and CqsS sensors; 0 = neutral-control median; activity change, % at 7.5 µM; actives 0.4% (n = 300,000); AID 2094; in the data active means activity change below about -75%, passing the limit was not always enough; inconclusive means no clear call, values can overlap the other calls;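 further: luminescence divided by OD600 gain over 9 h not by final OD600 alone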
HSF1 activator: increases HSF-1 driven luciferase reporter signal | activation, % at 9 µM | NIH3T3-HGL HSF-1 luciferase reporter, MG132, 8 h; 100% = twice DMSO control signal | actives 1.7% (n = 300,000) | AID 504408;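 active means mean replicate activation of at least 50% with a set share of replicates each reaching 50%; inconclusive means only one of those two conditions met; inactive means mean below 50% and too few replicates reaching it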
HSF1 inh: HSF1 inhibition | NIH3T3-HGL HSE-luciferase, MG132-induced, luminescence 8 h; active compounds read low | activity change, negative = inhibition, % at 7.5 µM (by protocol) | actives 0.77% (n = 300,000) | AID 2098;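 active means more than half of replicate wells show activity change below -50%, luminescence cut by over half; inconclusive means some wells, but at most half, below -50%; inactive means no replicate well below -50%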;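 further: luciferase reports HSF-1 transcriptional activity via heat shock element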
ALR inh: blocks human ALR sulfhydryl oxidase activity; actives 3.8% (n = 290,000); purified ALR, DTT oxidation, H2O2 HRP-luminol luminescence; inhibition, % (test concentration not listed); P55789;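 active means mean replicate inhibition above about 79%, with every replicate also reaching it, limit read from the data; inconclusive means only one of the two criteria met; inactive means mean below limit and not every replicate reaching it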
Target sequence (P55789 whole entry, looked up): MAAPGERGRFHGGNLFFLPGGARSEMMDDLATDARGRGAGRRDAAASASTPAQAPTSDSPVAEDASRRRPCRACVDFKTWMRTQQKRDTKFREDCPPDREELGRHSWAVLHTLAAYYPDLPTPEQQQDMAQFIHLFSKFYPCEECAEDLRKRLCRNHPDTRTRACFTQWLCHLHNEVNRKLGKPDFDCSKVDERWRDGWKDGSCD
Large screens that a line does not name were inactive.

Cc1ccc(-n2c(-c3c(-c4ccccc4)noc3C)n[nH]c2=S)cc1	PHOSPHO1 inh 85
Cc1ccc(-n2cccc2/C=N/n2cnnc2)cc1Cl	none
COc1cc(C)ccc1OCc1cc(C(=O)N2CCN(C3CCCCC3)CC2)no1	none
Cc1ccc(C)c(S(=O)(=O)N2CCN(C(=O)Cn3[nH]c(=O)c4ccccc4c3=O)CC2)c1	none (no result: PHOSPHO1 inh)
COc1ccc(CNC(C)CCc2ccccc2)cc1 (stereo not given)	HSF1 inh -66.9 (no result: PHOSPHO1 inh)
CC(=O)OCC[C@H](NS(=O)(=O)OCC(Cl)(Cl)Cl)c1ccccc1	none
CC(C)NC(=O)c1onc(CSc2ccccc2)c1C(=O)O	none
CN(C)C(=S)SCC(=O)Nc1ccc(Cl)cc1Cl	HSF1 activator 61.4
Cc1cc(C)c(S(=O)(=O)Nc2ccc(O)cc2)cc1C	ALR inh 99
Cc1nn(C(C)C(=O)N2CCCC2)c(=O)c2nn(-c3ccccc3)c(C)c12 (stereo not given)	none
O=C(NCc1ccccn1)c1cccc(S(=O)(=O)Nc2ccc(SC(F)F)cc2)c1	ALR inh 98 (no result: PHOSPHO1 inh)
COC(=O)Cn1cnc2ccccc2c1=O	none
CCNC(=O)n1cc(-n2cncn2)c(-c2ccccc2)n1	none
COc1ccccc1CNc1cc(C)ccn1	none (no result: ALR inh)
CCc1nc2ccccc2c(C(=O)OCC(=O)N2CC(C)OC(C)C2)c1C (stereo not given)	none (no result: PHOSPHO1 inh)
CC(=O)Oc1c(Cl)cc(Cl)cc1/C=C/c1ccc2ccccc2n1	HSF1 activator 161
O=C(C1CC1)N1CCN=C1SCc1cccc(F)c1	ALR inh 99.0 (no result: AI-2 QS mod, HSF1 activator, HSF1 inh)
COc1ccc(/C=N/NC(=O)c2nc(Cl)c(Cl)c(N)c2Cl)cc1COc1ccccc1F	core dimer inh 57
CC1CN(C(=O)Cn2c(=O)oc3ccccc32)CC(C)O1 (stereo not given)	none
O=C(c1ccco1)N1N=C(c2cccs2)CC1c1ccccc1O (stereo not given)	none
CCSC1(SCC)N=C(N)C2(C#N)C(c3ccc(OC)c(OC)c3OC)C12C#N (stereo not given)	HSF1 activator 198
CCNC(=O)Oc1ccc(-c2csnn2)cc1	ALR inh 99.0
CCC(=O)OC1(C)C(=O)C=C2C=C(CCCC(=O)OC)OC=C2C1=O (stereo not given)	core dimer inh 53.3 (no result: PHOSPHO1 inh)
Cc1ccc(C(=O)Nc2cccc(-c3cnc4ccccc4n3)c2)cc1	HSF1 inh -61
Cc1ccccc1-c1cn(-c2ccccc2)c(=S)[nH]1	ALR inh inconclusive
CCC(C)(C(=O)NC1CCCCC1)N(C(=O)CC1NC(=O)NC1=O)c1c(C)n(C)n(-c2ccccc2)c1=O (stereo not given)	none (no result: ALR inh)
Cc1cc2oc(=O)cc(CN3CCCc4ccccc43)c2cc1C	PHOSPHO1 inh 74
COC(=O)c1ccc(CSc2nc3ccc(Cl)cc3[nH]2)o1	ALR inh 97
COC(=O)c1cc(S(=O)(=O)NCC2CCN(Cc3ccccc3F)CC2)c[nH]1	none
O=C(CCSc1ccc(Cl)cc1)N1CCN(S(=O)(=O)c2ccccc2)CC1	none (no result: PHOSPHO1 inh, core dimer inh, AI-2 QS mod, HSF1 activator, HSF1 inh)
CCOC(=O)N1CCC(N2CCN(CCC(C)C)C(CCO)C2)CC1 (stereo not given)	none
N=c1c(C(=O)NCc2ccco2)cc2c(=O)n3ccccc3nc2n1Cc1ccccc1	core dimer inh 65 (no result: ALR inh)
CCOC(=O)C1CCN(Cc2cc(Cl)c3ccccc3c2O)CC1	HSF1 activator 97 (no result: ALR inh)
NS(=O)(=O)c1ccc(CCNC(=O)c2ccc3c(c2)N(Cc2ccccc2)CCS3)cc1	none
CC1=CC(=Nc2c(C)n(C)n(-c3ccccc3)c2=O)C=C(C)C1=O	ALR inh 99
Oc1ccc(/C=N/N2CCN(Cc3ccccc3)CC2)cc1	ALR inh 81.8
COC(=O)c1ccccc1NC(=O)C1CCN(c2ncnc3c2nc2n3CCCCC2)CC1	none
O=C(NNC(=S)NC(=O)c1ccccc1[N+](=O)[O-])c1ccccc1	none
CC(=O)c1ccc(-n2c(SCC(=O)c3c[nH]c4ccccc34)nc3ccccc3c2=O)cc1	none
O=C(Cn1cnc2ccccc2c1=O)NC1CCS(=O)(=O)C1 (stereo not given)	none (no result: PHOSPHO1 inh, AI-2 QS mod)
O=C(NN=C1CCCC1)c1n[nH]c2c1CCCC2	ALR inh 99
Nc1nn2cc(-c3ccccc3)nc2c2ccccc12	HSF1 activator 58, ALR inh 95
